Experimental data taken from ChEMBL document CHEMBL4325922, “Restoring Let-7 microRNA Biogenesis Using a Small-Molecule Inhibitor of the Protein-RNA Interaction” (ACS Med Chem Lett, 2018).
Calls of active or inactive are those of the source.

Assays:
Protein lin-28 homolog A = molecular target: T1, Protein lin-28 homolog A (Homo sapiens, UniProt Q9H9Z2); assay: Binding affinity to recombinant human N-terminal His6-tagged Lin28a expressed in Escherichia coli Rosetta2 (DE3) pLysS by surface plasmon resonance analysis
T1 sequence (Q9H9Z2 whole entry): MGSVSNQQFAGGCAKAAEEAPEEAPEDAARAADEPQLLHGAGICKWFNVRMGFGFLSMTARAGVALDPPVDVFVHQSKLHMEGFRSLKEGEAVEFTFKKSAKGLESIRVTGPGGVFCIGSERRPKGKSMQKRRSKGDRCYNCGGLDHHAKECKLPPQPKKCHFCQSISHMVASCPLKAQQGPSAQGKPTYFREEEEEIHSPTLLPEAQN
Summary of the method: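 Surface plasmon resonance detecting direct binding of analyte to immobilized Lin28a, run at concentrations from 0.31 to 10 μM; binding read as a dose–response curve and Rmax calculated.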

[1] = molecular target: T2, Protein lin-28 homolog A (Homo sapiens) (UniProt Q9H9Z2); assay: Inhibition of pre-let-7g binding to recombinant human N-terminal His6-tagged Lin28a expressed in Escherichia coli Rosetta2 (DE3) pLysS assessed as increase in dicer-mediated pre-let-7g microRNA maturation at 5 to 10 uM measured after 40 mins by SYBR green2 dye based fluorescence assay
T2 sequence (whole entry): T1 sequence (Q9H9Z2 whole entry)

[2] = molecular target: T3, Protein lin-28 homolog A/B (Homo sapiens) (UniProt Q6ZN17+Q9H9Z2); assay: Inhibition of Lin28a/Lin28b in human JAR cells assessed as increase in mature let-7d level after 20 hrs by TRIzol dye based qRT-PCR analysis; type: cell-based
Summary of the method: (§1)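 JAR cells (express Lin28a and Lin28b) exposed to compound for 20 h; miRNA levels quantified with U6 snRNA as endogenous control; three or more biological replicates, standard deviation, paired two-tailed t test.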

PA-1 [3] = assay: Increase in mature let-7i level in Lin28a CRISPR-Cas9 knockout human PA1 cells at 10 uM after 20 hrs by qRT-PCR analysis; type: functional, cell-based
Summary of the method: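 PA-1 cells with Lin28a fully knocked out by CRISPR/Cas9 editing (clonal lines) treated for 20 h; let-7 levels normalized to U6 snRNA; 2 technical replicates.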

JAR [4] = assay: Inhibition of sphere formation in human JAR cells at 10 uM after 24 hrs by WST assay; type: functional, cell-based
Summary of the method: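 JAR cells are pretreated with compound for 24 h, dissociated to single cells, and equal numbers of viable cells are cultured in sphere-forming media for 12 days. Sphere formation is quantified by WST assay. Three biological replicates, standard deviation, paired two-tailed t test.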

[5] = molecular target: T2, Protein lin-28 homolog A (Homo sapiens); assay: Inhibition of Lin28a in human PA1 cells assessed as reduction in HMGA2 expression at 10 uM after 24 hrs by Western blot analysis; type: cell-based
Summary of the method: (§2)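 Endogenous let-7 target proteins (HMGA2, IMP1, Ras, Lin28a) detected by Western blot in JAR or PA-1 cells after 24 h compound treatment.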

[6] = molecular target: T3, Protein lin-28 homolog A/B (Homo sapiens); assay: Inhibition of Lin28a/Lin28b in human JAR cells assessed as reduction in HMGA2 expression at 5 to 10 uM after 24 hrs by Western blot analysis; type: cell-based; summary of the method: as §2
[7] = molecular target: T2, Protein lin-28 homolog A (Homo sapiens); assay: Inhibition of Lin28a in human PA1 cells assessed as reduction in IMP1 expression at 10 uM after 24 hrs by Western blot analysis; type: cell-based; summary of the method: as §2
JAR [8] = assay: Effect on miR-20b level in human JAR cells at 5 to 10 uM after 20 hrs by TRIzol dye based qRT-PCR analysis; type: functional, cell-based; summary of the method: as §1
[9] = molecular target: T3, Protein lin-28 homolog A/B (Homo sapiens); assay: Inhibition of Lin28a/Lin28b in human MCF7 cells assessed as reduction in HMGA2 expression at 10 uM after 24 hrs by Western blot analysis; type: cell-based
[10] = molecular target: T3, Protein lin-28 homolog A/B (Homo sapiens); assay: Inhibition of Lin28a/Lin28b in human JAR cells assessed as reduction in HMGA2 expression after 20 hrs by dual-luciferase reporter gene assay
[11] = molecular target: T3, Protein lin-28 homolog A/B (Homo sapiens); assay: Inhibition of Lin28a/Lin28b in human JAR cells assessed as reduction in Lin28a expression at 5 to 10 uM after 24 hrs by Western blot analysis; type: cell-based; summary of the method: as §2
[12] = molecular target: T3, Protein lin-28 homolog A/B (Homo sapiens); assay: Inhibition of Lin28a/Lin28b in human JAR cells assessed as increase in mature let-7a level after 20 hrs by TRIzol dye based qRT-PCR analysis; type: cell-based; summary of the method: as §1
[13] = molecular target: T3, Protein lin-28 homolog A/B (Homo sapiens); assay: Inhibition of Lin28a/Lin28b in human paclitaxel-resistant JAR cells assessed as reduction in MDR1 expression at 10 uM measured after 24 hrs by Western blot analysis
PA-1 [14] = assay: Cytotoxicity against human PA1 cells after 24 hrs by WST assay; type: functional, cell-based
[15] = molecular target: T3, Protein lin-28 homolog A/B (Homo sapiens); assay: Inhibition of Lin28a/Lin28b in human JAR cells assessed as increase in mature let-7b level after 20 hrs by TRIzol dye based qRT-PCR analysis; type: cell-based; summary of the method: as §1
[16] = molecular target: Endoribonuclease Dicer (Homo sapiens) (UniProt Q9UPY3); assay: Inhibition of recombinant FLAG-tagged human dicer expressed in HEK293 cells assessed as reduction in pre-let-7g microRNA maturation at 5 to 10 uM after 40 mins by SYBR green2 dye based fluorescence assay; type: cell-based
[17] = molecular target: T2, Protein lin-28 homolog A (Homo sapiens); assay: Inhibition of Lin28a in human PA1 cells assessed as reduction in Lin28 expression at 10 uM after 24 hrs by Western blot analysis; type: cell-based; summary of the method: as §2
JAR [18] = assay: Increase in mature let-7d level in Lin28a/b knockdown human JAR cells at 10 uM after 20 hrs by qRT-PCR analysis; type: functional, cell-based
Summary of the method: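 Lin28 knocked-down JAR cells treated for 20 h; let-7 levels measured against U6 snRNA endogenous control; 2 biological replicates.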

[19] = molecular target: T2, Protein lin-28 homolog A (Homo sapiens); assay: Inhibition of Lin28a in human PA1 cells assessed as increase in mature let-7d level at 10 uM after 20 hrs by TRIzol dye based qRT-PCR analysis; type: cell-based
Summary of the method: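 PA-1 ovarian teratocarcinoma cells (express Lin28a) treated for 20 h; let-7 quantified relative to U6 snRNA; 4 biological replicates, standard deviation, paired two-tailed t test.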

[20] = Cytotoxicity against mouse C8-D1A cells at 10 uM after 24 hrs by WST assay; type: cell-based
[21] = molecular target: T2, Protein lin-28 homolog A (Homo sapiens); assay: Binding affinity to recombinant human N-terminal His6-tagged Lin28a cold shock domain expressed in Escherichia coli Rosetta2 (DE3) pLysS at 0.625 to 10 uM by surface plasmon resonance analysis
[22] = molecular target: T3, Protein lin-28 homolog A/B (Homo sapiens); assay: Inhibition of Lin28a/Lin28b in human JAR cells assessed as increase in mature let-7f level after 20 hrs by TRIzol dye based qRT-PCR analysis; type: cell-based; summary of the method: as §1
[23] = molecular target: T3, Protein lin-28 homolog A/B (Homo sapiens); assay: Inhibition of Lin28a/Lin28b in human JAR cells assessed as reduction in Ras expression at 5 to 10 uM after 24 hrs by Western blot analysis; type: cell-based; summary of the method: as §2
[24] = molecular target: T2, Protein lin-28 homolog A (Homo sapiens); assay: Binding affinity to recombinant human N-terminal His6-tagged Lin28a zinc knuckle domain expressed in Escherichia coli Rosetta2 (DE3) pLysS at 0.625 to 10 uM by surface plasmon resonance analysis
[25] = molecular target: T3, Protein lin-28 homolog A/B (Homo sapiens); assay: Inhibition of Lin28a/Lin28b in human paclitaxel-resistant JAR cells assessed as reduction in IMP1 expression at 10 uM measured after 24 hrs by Western blot analysis

T3 sequence (Q6ZN17 whole entry, looked up, one chain of several): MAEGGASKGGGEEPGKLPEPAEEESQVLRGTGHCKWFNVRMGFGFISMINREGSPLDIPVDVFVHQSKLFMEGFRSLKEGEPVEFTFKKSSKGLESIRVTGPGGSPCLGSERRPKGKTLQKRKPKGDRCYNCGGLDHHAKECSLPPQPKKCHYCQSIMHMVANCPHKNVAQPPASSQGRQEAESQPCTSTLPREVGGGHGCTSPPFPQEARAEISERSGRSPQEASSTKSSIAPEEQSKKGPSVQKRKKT
Sequence of Endoribonuclease Dicer (Homo sapiens) (Q9UPY3 whole entry): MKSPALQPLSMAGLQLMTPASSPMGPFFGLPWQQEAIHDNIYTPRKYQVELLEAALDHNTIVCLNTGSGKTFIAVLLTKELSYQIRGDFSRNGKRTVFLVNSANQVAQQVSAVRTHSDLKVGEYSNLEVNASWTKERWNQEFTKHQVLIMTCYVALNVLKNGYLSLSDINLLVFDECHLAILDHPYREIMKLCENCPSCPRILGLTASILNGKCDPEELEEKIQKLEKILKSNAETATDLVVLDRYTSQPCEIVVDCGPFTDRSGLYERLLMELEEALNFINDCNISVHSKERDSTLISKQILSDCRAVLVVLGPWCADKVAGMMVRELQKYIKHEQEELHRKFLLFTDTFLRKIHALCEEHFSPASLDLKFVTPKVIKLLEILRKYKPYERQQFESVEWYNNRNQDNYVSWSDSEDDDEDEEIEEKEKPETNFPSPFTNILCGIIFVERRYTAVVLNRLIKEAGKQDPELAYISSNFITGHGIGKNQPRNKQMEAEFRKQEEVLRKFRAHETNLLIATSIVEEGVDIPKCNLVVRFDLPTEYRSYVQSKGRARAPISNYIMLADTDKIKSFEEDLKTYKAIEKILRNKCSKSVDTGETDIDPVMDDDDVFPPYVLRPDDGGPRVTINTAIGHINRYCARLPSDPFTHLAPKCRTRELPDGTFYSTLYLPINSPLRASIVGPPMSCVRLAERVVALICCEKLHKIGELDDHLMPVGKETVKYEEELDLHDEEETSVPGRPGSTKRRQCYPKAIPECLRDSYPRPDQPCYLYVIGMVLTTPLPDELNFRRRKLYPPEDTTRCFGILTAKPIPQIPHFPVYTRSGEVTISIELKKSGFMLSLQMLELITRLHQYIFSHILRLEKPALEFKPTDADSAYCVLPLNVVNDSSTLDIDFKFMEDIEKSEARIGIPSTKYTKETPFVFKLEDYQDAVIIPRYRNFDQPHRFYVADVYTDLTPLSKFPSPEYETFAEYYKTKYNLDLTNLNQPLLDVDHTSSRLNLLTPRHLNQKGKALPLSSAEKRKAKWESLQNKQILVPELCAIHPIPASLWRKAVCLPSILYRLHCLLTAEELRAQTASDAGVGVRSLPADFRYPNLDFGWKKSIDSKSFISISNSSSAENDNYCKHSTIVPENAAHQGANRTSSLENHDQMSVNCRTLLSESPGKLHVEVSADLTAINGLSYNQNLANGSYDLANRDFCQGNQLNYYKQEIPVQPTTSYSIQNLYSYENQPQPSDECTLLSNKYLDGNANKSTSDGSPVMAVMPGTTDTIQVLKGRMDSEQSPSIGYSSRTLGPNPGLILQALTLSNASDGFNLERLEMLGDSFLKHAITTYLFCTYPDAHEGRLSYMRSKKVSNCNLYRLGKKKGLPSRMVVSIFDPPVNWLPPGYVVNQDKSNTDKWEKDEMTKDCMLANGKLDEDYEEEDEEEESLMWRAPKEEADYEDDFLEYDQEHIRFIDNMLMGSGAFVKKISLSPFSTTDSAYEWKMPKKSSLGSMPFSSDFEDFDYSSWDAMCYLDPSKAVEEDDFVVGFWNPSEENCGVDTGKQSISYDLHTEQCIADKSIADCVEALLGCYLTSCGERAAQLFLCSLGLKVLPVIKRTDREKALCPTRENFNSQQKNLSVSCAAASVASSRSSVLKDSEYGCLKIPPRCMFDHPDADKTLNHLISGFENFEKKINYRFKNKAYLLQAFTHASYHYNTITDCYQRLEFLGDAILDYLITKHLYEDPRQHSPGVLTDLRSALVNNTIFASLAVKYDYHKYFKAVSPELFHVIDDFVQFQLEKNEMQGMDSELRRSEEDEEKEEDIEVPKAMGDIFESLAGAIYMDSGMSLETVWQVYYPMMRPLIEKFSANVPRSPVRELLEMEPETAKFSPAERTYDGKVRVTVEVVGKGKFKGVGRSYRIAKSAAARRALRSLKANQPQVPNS

NC(=O)c1c(Nc2ccc(Cl)cc2Cl)[nH]c2c(Cl)ccc(Cl)c2c1=O
active: inhibition [1] | inhibition [2] Dose-dependent effect | inhibition (JAR [4]) | inhibition [5] | inhibition [6] | inhibition [7] | inhibition [10] Dose-dependent effect | inhibition [11] | inhibition [12] Dose-dependent effect | inhibition [13] | Activity (PA-1 [14]) | inhibition [15] Dose-dependent effect | inhibition [17] | inhibition [19] | Activity [21] | inhibition [22] Dose-dependent effect | inhibition [23] | inhibition [25]
5.9 µM: Kd (Protein lin-28 homolog A)
Toxic: Activity [20]
inactive: Activity (PA-1 [3]) | Activity (JAR [8]) | inhibition [9] | inhibition [16] | Activity (JAR [18]) | Activity [24]
